{"source": "ChEMBL document CHEMBL4196166", "about": "(J Med Chem, 2018)", "key": {"Plasminogen": {"molecular_target": "Plasminogen (Homo sapiens, UniProt P00747)", "sequence (P00747 97-580 limits assumed)": "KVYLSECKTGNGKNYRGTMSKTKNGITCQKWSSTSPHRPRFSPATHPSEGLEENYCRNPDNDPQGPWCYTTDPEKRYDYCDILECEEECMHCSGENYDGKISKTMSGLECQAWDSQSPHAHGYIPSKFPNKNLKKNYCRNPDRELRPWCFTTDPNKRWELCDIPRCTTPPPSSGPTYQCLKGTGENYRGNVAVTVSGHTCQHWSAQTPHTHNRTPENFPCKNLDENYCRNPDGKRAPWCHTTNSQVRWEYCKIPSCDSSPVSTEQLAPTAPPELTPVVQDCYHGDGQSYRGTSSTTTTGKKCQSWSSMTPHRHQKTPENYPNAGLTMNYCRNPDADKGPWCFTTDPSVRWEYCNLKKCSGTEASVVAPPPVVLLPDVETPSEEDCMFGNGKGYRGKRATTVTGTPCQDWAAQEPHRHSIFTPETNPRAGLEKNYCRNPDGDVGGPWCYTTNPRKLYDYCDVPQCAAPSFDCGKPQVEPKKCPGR", "sequence (P00747 581-810 limits assumed)": "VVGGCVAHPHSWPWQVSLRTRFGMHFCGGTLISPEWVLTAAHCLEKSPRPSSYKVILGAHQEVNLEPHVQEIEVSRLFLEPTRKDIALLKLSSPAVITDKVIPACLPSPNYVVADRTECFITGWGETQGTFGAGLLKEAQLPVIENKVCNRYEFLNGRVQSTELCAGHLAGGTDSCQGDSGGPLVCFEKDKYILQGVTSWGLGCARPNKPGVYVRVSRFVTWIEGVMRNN", "experiment": "Inhibition of plasmin (unknown origin) using chromogenic H-D-Ile-L-Pro-L-Arg-p-nitoraniline as substrate by […]"}, "Rattus norvegicus [1]": {"tested_on": "Rattus norvegicus", "experiment": "Diuretic effect in Sprague-Dawley rat assessed as increase in acetazolamide-induced urine volume at 1.5 mg/kg, iv measured after 6 hrs post dose relative to acetazolamide-treated control", "assay_type": "ADME, organism-based", "settings": "in vivo", "method_in_brief": "(§1)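 Male 21-week-old Sprague-Dawley rats, 8 per group. One ip injection of 25 mg/kg acetazolamide (25 mg/mL in 0.9% saline, 1 mL/kg) or vehicle, then one iv injection of 1.5 mg/kg compound (1.5 mg/mL, 1 mL/kg) in 50 mM acetate buffer pH 5.5/5% DMSO, with 0.5% Tween-80 for some compounds. Total urine collected in metabolic cages over 6 h. Urine Na+ and K+ measured on a biochemistry analyzer. Mean ± SEM reported.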"}, "Plasma kallikrein": {"molecular_target": "Plasma kallikrein (Homo sapiens, UniProt P03952)", "sequence (P03952 20-390 limits assumed)": "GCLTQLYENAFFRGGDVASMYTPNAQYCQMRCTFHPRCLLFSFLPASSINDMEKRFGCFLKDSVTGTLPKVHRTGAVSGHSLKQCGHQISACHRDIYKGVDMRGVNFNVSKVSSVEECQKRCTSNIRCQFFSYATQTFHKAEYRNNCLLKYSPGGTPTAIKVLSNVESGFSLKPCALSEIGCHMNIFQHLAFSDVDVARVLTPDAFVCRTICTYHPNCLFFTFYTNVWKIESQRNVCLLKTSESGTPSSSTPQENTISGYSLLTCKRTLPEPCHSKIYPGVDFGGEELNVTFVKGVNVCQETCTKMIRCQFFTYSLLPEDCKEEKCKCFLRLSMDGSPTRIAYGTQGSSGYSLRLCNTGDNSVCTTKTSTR", "sequence (P03952 391-638 limits assumed)": "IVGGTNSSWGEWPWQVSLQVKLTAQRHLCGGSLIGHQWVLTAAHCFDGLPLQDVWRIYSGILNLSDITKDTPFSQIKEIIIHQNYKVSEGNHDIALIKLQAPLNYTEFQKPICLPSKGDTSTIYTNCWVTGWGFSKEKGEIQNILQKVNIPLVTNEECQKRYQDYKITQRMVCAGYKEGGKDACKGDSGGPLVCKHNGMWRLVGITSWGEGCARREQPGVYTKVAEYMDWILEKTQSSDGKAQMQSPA", "experiment": "Inhibition of human plasma kallikrein using chromogenic L-pyroGlu-L-Pro-L-Arg-p-nitroaniline as substrate by fluorescence assay"}, "[2]": {"molecular_target": "T1, Urokinase-type plasminogen activator (Homo sapiens, UniProt P00749)", "experiment": "Inhibition of human kidney uPA using chromogenic H-D-Ile-L-Pro-L-Arg-p-nitoraniline as substrate by fluorescence assay", "method_in_brief": "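Enzyme was uPA from human kidney cells at 10 nM final. […] Absorbance change at 405 nm gave initial rates. IC50 from a sigmoidal fit of % residual activity vs log concentration.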"}, "HT-1080 [3]": {"tested_on": "HT-1080", "experiment": "Cytotoxicity against human HT1080 cells assessed as reduction in cell viability after 48 hrs by CellTiter 96 Aqueous One solution cell proliferation assay", "assay_type": "functional, cell-based", "settings": "HT-1080, 48 h", "method_in_brief": "(§2)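 Cells grown in DMEM high glucose with 10% heat-inactivated FCS, seeded at 5000/well and left 18 h. Compounds added at 1 nM–100 µM final (0.2% vehicle), n = 4 wells per concentration, with colour blanks. After 48 h, MTS reagent added for 2 h and A490 read. IC50 from a variable-slope sigmoidal fit.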"}, "Coagulation factor XI": {"molecular_target": "Coagulation factor XI (Homo sapiens, UniProt P03951)", "sequence (P03951 19-387 limits assumed)": "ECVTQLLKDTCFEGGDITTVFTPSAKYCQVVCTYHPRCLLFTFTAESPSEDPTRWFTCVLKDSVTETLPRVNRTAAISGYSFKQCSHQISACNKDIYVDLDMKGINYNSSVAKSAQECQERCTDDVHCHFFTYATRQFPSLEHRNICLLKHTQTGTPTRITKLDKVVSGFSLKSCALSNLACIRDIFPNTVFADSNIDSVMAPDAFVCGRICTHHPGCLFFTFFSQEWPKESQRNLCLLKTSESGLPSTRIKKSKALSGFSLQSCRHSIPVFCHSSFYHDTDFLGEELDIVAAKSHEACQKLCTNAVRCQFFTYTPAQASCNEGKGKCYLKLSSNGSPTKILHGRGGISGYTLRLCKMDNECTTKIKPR", "sequence (P03951 388-625 limits assumed)": "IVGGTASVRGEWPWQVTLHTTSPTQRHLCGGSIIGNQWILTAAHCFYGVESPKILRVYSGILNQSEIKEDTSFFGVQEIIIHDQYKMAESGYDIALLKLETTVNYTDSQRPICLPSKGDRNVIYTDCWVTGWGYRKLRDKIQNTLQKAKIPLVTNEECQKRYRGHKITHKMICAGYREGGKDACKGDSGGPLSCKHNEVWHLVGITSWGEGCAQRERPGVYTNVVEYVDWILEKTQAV", "experiment": "Inhibition of factor 11a (unknown origin) using chromogenic L-pyroGlu-L-Pro-L-Arg-p-nitroaniline as substrate by […]"}, "Prothrombin": {"molecular_target": "Prothrombin (Homo sapiens, UniProt P00734)", "experiment": "Inhibition of thrombin (unknown origin) using chromogenic H-D-Ile-L-Pro-L-Arg-p-nitoraniline as substrate by […]"}, "HEK293": {"tested_on": "HEK293", "experiment": "Cytotoxicity against HEK293 cells assessed as reduction in cell viability after 48 hrs by CellTiter 96 Aqueous One solution cell proliferation assay", "assay_type": "cell-based", "settings": "Homo sapiens, HEK293, 48 h", "method_in_brief": "as §2"}, "Rattus norvegicus [4]": {"tested_on": "Rattus norvegicus", "experiment": "Antikaliuretic effect in Sprague-Dawley rat assessed as decrease in acetazolamide-induced K+ excretion at 1.5 mg/kg, iv measured after 6 hrs post dose relative to acetazolamide-treated control", "assay_type": "ADME, organism-based", "set-up": "scale not given: the % may be the effect or the level left", "settings": "in vivo", "method_in_brief": "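Male 21-week-old Sprague-Dawley rats, 8 per group. Given 25 mg/kg acetazolamide ip (0.9% saline), then 1.5 mg/kg compound iv (50 mM acetate buffer pH 5.5/5% DMSO, plus 0.5% Tween-80 for some analogs). Vehicle-only group included. Total urine collected in metabolic cages over 6 h. Urine Na+ and K+ measured on a biochemistry analyzer; compared with acetazolamide controls.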"}, "Coagulation factor X": {"molecular_target": "Coagulation factor X (Homo sapiens, UniProt P00742)", "sequence (P00742 41-179 limits assumed)": "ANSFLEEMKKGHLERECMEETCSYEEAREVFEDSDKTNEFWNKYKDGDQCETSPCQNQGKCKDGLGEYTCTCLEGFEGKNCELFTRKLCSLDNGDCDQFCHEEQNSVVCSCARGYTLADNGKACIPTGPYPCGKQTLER", "sequence (P00742 235-488 limits assumed)": "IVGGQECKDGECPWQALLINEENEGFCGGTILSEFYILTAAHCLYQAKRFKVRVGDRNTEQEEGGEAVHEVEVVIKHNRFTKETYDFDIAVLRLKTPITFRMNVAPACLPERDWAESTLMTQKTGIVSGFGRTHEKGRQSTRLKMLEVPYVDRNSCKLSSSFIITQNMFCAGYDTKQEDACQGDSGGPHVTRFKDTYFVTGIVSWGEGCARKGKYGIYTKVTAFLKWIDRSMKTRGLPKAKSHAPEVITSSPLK", "experiment": "Inhibition of factor 10a (unknown origin) using chromogenic H-D-Ile-L-Pro-L-Arg-p-nitoraniline as substrate by fluorescence assay"}, "HepG2": {"tested_on": "HepG2", "experiment": "Cytotoxicity against human HepG2 cells assessed as reduction in cell viability after 48 hrs by CellTiter 96 Aqueous One solution cell proliferation assay", "assay_type": "functional, cell-based", "settings": "HepG2, 48 h", "method_in_brief": "as §2"}, "[5]": {"molecular_target": "T1, Urokinase-type plasminogen activator", "experiment": "Inhibition of human kidney uPA using Z-Gly-Gly-Arg-AMC as substrate measured over 15 mins by fluorescence assay"}, "[6]": {"molecular_target": "Urokinase-type plasminogen activator (Mus musculus, UniProt P06869)", "sequence (P06869 21-178 limits assumed)": "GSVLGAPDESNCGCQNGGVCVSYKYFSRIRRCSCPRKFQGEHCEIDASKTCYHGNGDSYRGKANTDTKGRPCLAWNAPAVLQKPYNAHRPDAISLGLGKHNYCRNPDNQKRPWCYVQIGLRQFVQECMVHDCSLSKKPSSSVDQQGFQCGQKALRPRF", "sequence (P06869 180-433 limits assumed)": "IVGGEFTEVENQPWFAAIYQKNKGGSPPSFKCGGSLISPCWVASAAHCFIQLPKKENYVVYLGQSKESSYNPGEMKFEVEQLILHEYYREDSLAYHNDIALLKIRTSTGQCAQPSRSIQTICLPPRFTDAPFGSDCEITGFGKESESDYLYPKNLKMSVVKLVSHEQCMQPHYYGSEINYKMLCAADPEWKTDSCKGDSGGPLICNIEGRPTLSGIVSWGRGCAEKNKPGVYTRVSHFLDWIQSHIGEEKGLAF", "experiment": "Inhibition of mouse uPA using Z-Gly-Gly-Arg-AMC as substrate after 15 mins by fluorescence assay"}, "Rattus norvegicus [7]": {"tested_on": "Rattus norvegicus", "experiment": "Antikaliuretic effect in Sprague-Dawley rat assessed as increase in acetazolamide-induced Na+ excretion at 1.5 mg/kg, iv measured after 6 hrs post dose relative to acetazolamide-treated control", "assay_type": "ADME, organism-based", "settings": "in vivo", "method_in_brief": "as §1"}, "[8]": {"molecular_target": "Vitamin K-dependent protein C (Homo sapiens, UniProt P04070)", "sequence (P04070 43-197 limits assumed)": "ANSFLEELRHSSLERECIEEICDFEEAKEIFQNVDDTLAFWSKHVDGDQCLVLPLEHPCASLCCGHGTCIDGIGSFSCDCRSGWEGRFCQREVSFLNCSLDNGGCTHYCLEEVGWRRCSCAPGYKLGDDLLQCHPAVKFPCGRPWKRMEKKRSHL", "sequence (P04070 212-461 limits assumed)": "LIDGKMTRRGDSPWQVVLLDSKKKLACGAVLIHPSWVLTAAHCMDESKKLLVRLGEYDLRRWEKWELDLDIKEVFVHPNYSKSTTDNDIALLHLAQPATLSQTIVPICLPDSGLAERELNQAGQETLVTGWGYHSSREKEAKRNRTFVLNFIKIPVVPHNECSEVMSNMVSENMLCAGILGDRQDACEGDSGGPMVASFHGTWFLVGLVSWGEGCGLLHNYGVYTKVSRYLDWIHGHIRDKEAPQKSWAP", "experiment": "Inhibition of activated protein C (unknown origin) using chromogenic L-pyroGlu-L-Pro-L-Arg-p-nitroaniline as substrate by fluorescence assay"}, "MDA-MB-231": {"tested_on": "MDA-MB-231", "experiment": "Cytotoxicity against human MDA-MB-231 cells assessed as reduction in cell viability after 48 hrs by CellTiter 96 Aqueous One solution cell proliferation assay", "assay_type": "functional, cell-based", "settings": "MDA-MB-231, 48 h", "method_in_brief": "as §2"}, "HT-1080 [9]": {"tested_on": "HT-1080", "experiment": "Antimetastatic activity against luciferase-tagged human HT1080 cells xenografted in NOD.Cg-Prkdc-IL2rg<tm1Wjl>SzJAusb mouse assessed as inhibition of late-stage lung metastasis at 7.5 mg/kg/day, ip administered […] measured day 21", "assay_type": "functional", "settings": "HT-1080, ip", "method_in_brief": "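2.5 × 10^5 luciferase-tagged HT-1080 cells in PBS given by lateral tail vein on day 0. Daily ip dosing at 7.5 mg/kg from day -1 to day 20 (vehicle 50 mM acetate pH 5.5, 7.5% DMSO, 0.75% Tween80). Lungs harvested at day 21, homogenized, and tumour burden measured by luciferase assay. n = 4–6; one-way ANOVA with Dunnett's test.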"}, "[10]": {"molecular_target": "Tissue-type plasminogen activator (Homo sapiens, UniProt P00750)", "sequence (P00750 whole entry)": "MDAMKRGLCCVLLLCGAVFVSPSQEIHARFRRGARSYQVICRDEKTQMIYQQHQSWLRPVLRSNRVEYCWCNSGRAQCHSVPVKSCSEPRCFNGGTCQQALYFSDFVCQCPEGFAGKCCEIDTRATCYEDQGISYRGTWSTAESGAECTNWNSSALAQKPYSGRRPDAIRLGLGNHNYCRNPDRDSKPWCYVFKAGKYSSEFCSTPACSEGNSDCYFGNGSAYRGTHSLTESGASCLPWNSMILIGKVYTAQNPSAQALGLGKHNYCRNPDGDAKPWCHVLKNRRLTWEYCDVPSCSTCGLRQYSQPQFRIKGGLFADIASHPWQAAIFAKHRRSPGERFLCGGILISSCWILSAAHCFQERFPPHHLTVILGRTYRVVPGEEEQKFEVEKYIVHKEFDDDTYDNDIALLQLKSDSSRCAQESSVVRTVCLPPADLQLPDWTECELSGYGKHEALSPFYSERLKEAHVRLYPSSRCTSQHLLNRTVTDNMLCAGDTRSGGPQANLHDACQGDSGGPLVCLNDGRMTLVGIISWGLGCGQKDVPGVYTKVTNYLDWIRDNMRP", "experiment": "Inhibition of tPA (unknown origin) using chromogenic H-D-Ile-L-Pro-L-Arg-p-nitoraniline as substrate by […]"}}, "data": [{"smiles": "COc1ncc(-c2nc(C(=O)NC(=N)N)c(N)nc2N2CCCCCC2)cn1", "values": [{"measurement": "IC50", "setting": "Plasminogen", "value": "> 20", "unit": "µM"}, {"measurement": "Activity", "setting": "Rattus norvegicus [1]", "value": "Non-Toxic"}, {"measurement": "IC50", "setting": "Plasma kallikrein", "value": "> 50", "unit": "µM"}, {"measurement": "IC50", "setting": "[2]", "value": 0.039, "unit": "µM"}, {"measurement": "IC50", "setting": "HT-1080 [3]", "value": 44.8, "unit": "µM"}, {"measurement": "IC50", "setting": "Coagulation factor XI", "value": "> 50", "unit": "µM"}, {"measurement": "IC50", "setting": "Prothrombin", "value": "> 20", "unit": "µM"}, {"measurement": "IC50", "setting": "HEK293", "value": 74.9, "unit": "µM"}, {"measurement": "Activity", "setting": "Rattus norvegicus [4]", "value": 24, "unit": "%"}, {"measurement": "IC50", "setting": "Coagulation factor X", "value": "> 50", "unit": "µM"}, {"measurement": "IC50", "setting": "HepG2", "value": 57.3, "unit": "µM"}, {"measurement": "Ki", "setting": "[5]", "value": 0.053, "unit": "µM"}, {"measurement": "Ki", "setting": "[6]", "value": 1.61, "unit": "µM"}, {"measurement": "Activity", "setting": "Rattus norvegicus [7]", "value": "Non-Toxic"}, {"measurement": "IC50", "setting": "[8]", "value": "> 50", "unit": "µM"}, {"measurement": "IC50", "setting": "MDA-MB-231", "value": "> 100", "unit": "µM"}, {"measurement": "inhibition in vivo at 7.5 mg/kg/day", "setting": "HT-1080 [9]", "value": 33, "unit": "%"}, {"measurement": "IC50", "setting": "[10]", "value": "> 20", "unit": "µM"}]}, {"smiles": "N=C(N)NC(=O)c1nc(-c2cc3ccccc3o2)c(N2CCCCCC2)nc1N", "values": [{"measurement": "IC50", "setting": "Plasminogen", "value": "> 10", "unit": "µM"}, {"measurement": "Activity", "setting": "Rattus norvegicus [1]", "value": "Non-Toxic"}, {"measurement": "IC50", "setting": "Plasma kallikrein", "value": 11.3, "unit": "µM"}, {"measurement": "IC50", "setting": "[2]", "value": 0.53, "unit": "µM"}, {"measurement": "IC50", "setting": "HT-1080 [3]", "value": 4.6, "unit": "µM"}, {"measurement": "IC50", "setting": "Coagulation factor XI", "value": 31, "unit": "µM"}, {"measurement": "IC50", "setting": "Prothrombin", "value": "> 10", "unit": "µM"}, {"measurement": "IC50", "setting": "HEK293", "value": 3.1, "unit": "µM"}, {"measurement": "Activity", "setting": "Rattus norvegicus [4]", "value": "Non-Toxic"}, {"measurement": "IC50", "setting": "Coagulation factor X", "value": "> 50", "unit": "µM"}, {"measurement": "IC50", "setting": "HepG2", "value": 12.7, "unit": "µM"}, {"measurement": "Ki", "setting": "[5]", "value": 0.183, "unit": "µM"}, {"measurement": "Ki", "setting": "[6]", "value": 1.8, "unit": "µM"}, {"measurement": "Activity", "setting": "Rattus norvegicus [7]", "value": "Non-Toxic"}, {"measurement": "IC50", "setting": "[8]", "value": "> 50", "unit": "µM"}, {"measurement": "inhibition in vivo at 7.5 mg/kg/day", "setting": "HT-1080 [9]", "value": 21, "unit": "%"}, {"measurement": "IC50", "setting": "[10]", "value": "> 10", "unit": "µM"}]}, {"smiles": "N=C(N)NC(=O)c1nc(Cl)c(N2CCCCCC2)nc1N", "note": "[N,N-HEXAMETHYLENEAMILORIDE]", "values": [{"measurement": "IC50", "setting": "Plasminogen", "value": "> 10", "unit": "µM"}, {"measurement": "Activity", "setting": "Rattus norvegicus [1]", "value": "Non-Toxic"}, {"measurement": "IC50", "setting": "Plasma kallikrein", "value": "> 50", "unit": "µM"}, {"measurement": "IC50", "setting": "[2]", "value": 2.4, "unit": "µM"}, {"measurement": "IC50", "setting": "HT-1080 [3]", "value": 6.6, "unit": "µM"}, {"measurement": "IC50", "setting": "Coagulation factor XI", "value": "> 50", "unit": "µM"}, {"measurement": "IC50", "setting": "Prothrombin", "value": "> 10", "unit": "µM"}, {"measurement": "IC50", "setting": "HEK293", "value": 2.8, "unit": "µM"}, {"measurement": "Activity", "setting": "Rattus norvegicus [4]", "value": 24, "unit": "%"}, {"measurement": "IC50", "setting": "Coagulation factor X", "value": "> 50", "unit": "µM"}, {"measurement": "IC50", "setting": "HepG2", "value": 20.2, "unit": "µM"}, {"measurement": "Ki", "setting": "[5]", "value": 1.36, "unit": "µM"}, {"measurement": "Ki", "setting": "[6]", "value": 9.31, "unit": "µM"}, {"measurement": "Activity", "setting": "Rattus norvegicus [7]", "value": "Non-Toxic"}, {"measurement": "IC50", "setting": "[8]", "value": "> 50", "unit": "µM"}, {"measurement": "IC50", "setting": "MDA-MB-231", "value": 27.3, "unit": "µM"}, {"measurement": "IC50", "setting": "[10]", "value": "> 10", "unit": "µM"}]}]}
